Results from ChEMBL document CHEMBL1146552, “Cytotoxic diterpenes from Scoparia dulcis” (2003).
Counter-ions that a name gives are not always drawn. The source made the active and inactive calls. The rule behind the calls is not given here.

Legend:
[1] = (§1) Cytotoxicity against human SCL cells by MTT assay; format: functional; conditions: read-out: ED50 (the source's name)
Summary of the method: (§2)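 Human stomach cancer cells grown in RPMI-1640 complete medium; test materials prepared and cells cultured in medium with 0.25% DMSO. Serial dilutions at 250, 125, 62.5, 31.25 and 15.63 μg/mL, three replicates per concentration. Percent mortality by MTT, with cells in medium or medium-DMSO taken as 100% survival; ED50 (μM) derived, mean ± standard error. Vinblastine sulfate and mitomycin C as positive controls.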

[2] = Cytotoxicity against human SCL6 cells by MTT assay; format: functional; conditions: read-out: ED50 (the source's name); summary of the method: as §2
[3] = (§3) Cytotoxicity against human SCL37'6 cells by MTT assay; format: functional; conditions: read-out: ED50 (the source's name); summary of the method: as §2
[4] = (§4) Cytotoxicity against human SCL9 cells by MTT assay; format: functional; conditions: read-out: ED50 (the source's name); summary of the method: as §2
[5] = (§5) Cytotoxicity against human KATO III cells by MTT assay; format: functional, KATO III cell; conditions: read-out: ED50 (the source's name); summary of the method: as §2
[6] = tested on: NUGC-4; assay: Cytotoxicity against human NUGC4 cells by MTT assay; format: functional; conditions: for EC50: read-out: ED50 (the source's name); summary of the method: as §2
[7] = tested on: SCL; assay: as §1; format: functional; summary of the method: as §2
[8] = tested on: SCL37'6; assay: as §3; format: functional; summary of the method: as §2
[9] = tested on: SCL9; assay: as §4; format: functional; summary of the method: as §2
[10] = tested on: KATO III cell; assay: as §5; format: functional; summary of the method: as §2
[11] = tested on: SCL-6 (Homo sapiens); assay: Cytotoxicity against human SCL6 cells by MTT assay

| SMILES | EC50 [1] [µM] | EC50 [2] [µM] | EC50 [3] [µM] | EC50 [4] [µM] | EC50 [5] [µM] | EC50 [6] [µM] | Activity [7] | Activity [8] | Activity [9] | Activity [10] | Activity [6] | Activity [11] |
| --- | --- | --- | --- | --- | --- | --- | --- | --- | --- | --- | --- | --- |
| C=C1C[C@@H](OC(=O)c2ccccc2)C2[C@](C)(CO)CCC[C@]2(C)[C@@H]1CC/C(C)=C/CO (some centres undefined) [SCOPADIOL] | 22.8 | 12.2 | 8.9 | 12.2 | 9.7 | 16.6 | – | – | – | – | – | – |
| CC1(C)[C@@H](O)CC[C@@]2(C)[C@H]1[C@H](OC(=O)c1ccccc1)C[C@H]1CC(=O)[C@]3(C)CC[C@]12C3 | 19.5 | 62.9 | 45.8 | 57.9 | 71.7 | 123 | – | – | – | – | – | – |
| C[C@@]12CC[C@]3(C1)[C@@H](C[C@@H](OC(=O)c1ccccc1)[C@H]1[C@](C)(CO)CCC[C@@]13C)C[C@@H]2O [DULCIDIOL] | 45.3 | 46 | 42.6 | 41.6 | 29 | 105 | – | – | – | – | – | – |
| CC1(C)CC[C@]2(C)CC[C@]3(C)[C@H]4CC=C5[C@@H](CC[C@H](O)C5(C)C)[C@]4(C)CC[C@@]3(C)[C@@H]2C1 | – | – | – | – | – | – | inactive | inactive | inactive | inactive | inactive | inactive |
| CO[C@@]12[C@H](COC(N)=O)C3=C(C(=O)C(C)=C(N)C3=O)N1C[C@@H]1N[C@@H]12 [MITOMYCIN] | 20.2 | 20.7 | 19 | 17.4 | 49 | 19.1 | – | – | – | – | – | – |
| C[C@@]12CC[C@]3(C1)[C@H](CC2=O)C[C@@H](OC(=O)c1ccccc1)[C@H]1[C@](C)(CO)CCC[C@@]13C [SCOPADULCIOL] | 22 | 32.8 | 24.4 | 37.7 | 35.5 | 33.3 | – | – | – | – | – | – |
| C[C@@]12CC[C@]3(C1)[C@H](CC2=O)C[C@@H](OC(=O)c1ccccc1)[C@@H]1[C@]3(C)CCC[C@]1(C)C(=O)O [4-EPI-SCOPADULCIC ACID B] | 37 | 137 | 59.3 | 48.3 | 124 | 110 | – | – | – | – | – | – |
| COc1ccc2[nH]c(=O)oc2c1 | – | – | – | – | – | – | inactive | inactive | inactive | inactive | inactive | inactive |
| CC[C@]1(O)C[C@@H]2CN(CCc3c([nH]c4ccccc34)[C@@](C(=O)OC)(c3cc4c(cc3OC)N(C)[C@H]3[C@@](O)(C(=O)OC)[C@H](OC(C)=O)[C@]5(CC)C=CCN6CC[C@]43[C@@H]65)C2)C1 [VINBLASTINE SULFATE] | 5.9 | 6.1 | 5.3 | 5.3 | 6.1 | 5.3 | – | – | – | – | – | – |
